Results taken from ChEMBL document CHEMBL1153120, “Synthesis and antiplasmodial activity of novel 2,4-diaminopyrimidines” (Bioorg Med Chem Lett, 2010).
In brackets after ≈: the same amount, converted by molar mass.

How the values were obtained:
[1] = tested on: Plasmodium falciparum; assay: Antiplasmodial activity against Plasmodium falciparum 3D7; type: functional, organism-based
Procedure, shortened: (§1)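 P. falciparum cultures (lab strain 3D7; multidrug-resistant Southeast Asian isolate Dd2) were exposed to compound for 72 h. Parasite viability was read out by DAPI staining.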

[2] = molecular target: Cytochrome P450 2D6 (Homo sapiens, UniProt P10635); assay: Inhibition of human CYP2D6; type: ADME
[3] = molecular target: Cytochrome P450 2C9 (Homo sapiens, UniProt P11712); assay: Inhibition of human CYP2C9; type: ADME
[4] = tested on: Plasmodium falciparum; assay: Antiplasmodial activity against Plasmodium falciparum Dd2; type: functional, organism-based; procedure, shortened: as §1
[5] = molecular target: T1, Cytochrome P450 1A2 (Homo sapiens, UniProt P05177); assay: Inhibition of human CYP1A2; type: ADME
T1 sequence (P05177 whole entry): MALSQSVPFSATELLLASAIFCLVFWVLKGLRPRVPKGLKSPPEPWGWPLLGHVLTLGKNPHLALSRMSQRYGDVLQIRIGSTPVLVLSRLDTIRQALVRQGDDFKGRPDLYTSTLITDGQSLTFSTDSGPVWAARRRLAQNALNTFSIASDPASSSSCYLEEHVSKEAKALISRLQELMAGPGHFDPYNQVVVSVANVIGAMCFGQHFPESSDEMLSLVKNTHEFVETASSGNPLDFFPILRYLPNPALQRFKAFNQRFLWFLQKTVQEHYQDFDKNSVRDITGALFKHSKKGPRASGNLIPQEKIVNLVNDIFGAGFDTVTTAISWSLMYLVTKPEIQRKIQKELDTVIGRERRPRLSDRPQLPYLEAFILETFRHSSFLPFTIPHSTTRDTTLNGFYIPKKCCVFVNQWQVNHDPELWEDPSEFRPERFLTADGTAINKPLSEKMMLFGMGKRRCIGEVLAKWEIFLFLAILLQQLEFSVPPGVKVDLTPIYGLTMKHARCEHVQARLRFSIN

[6] = Solubility at pH 7.4; type: physicochemical; conditions: buffer
[7] = Lipophilicity, log D of the compound; type: physicochemical; conditions: octanol/water
Procedure, shortened: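 Log D was measured at pH 7.4 as the partitioning of compound between an aqueous layer and a second phase.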

[8] = Cytotoxicity against human NHDF after 4 days by alamar blue assay; type: cell-based; conditions: NHDF cells, read-out: LC50
[9] = Cytotoxicity against human RPTEC after 4 days by alamar blue assay; type: cell-based; conditions: RPTEC cells, read-out: LC50
[10] = molecular target: Cytochrome P450 2C19 (Homo sapiens, UniProt P33261); assay: Inhibition of human CYP2C19; type: ADME
[11] = molecular target: Cytochrome P450 3A4 (Homo sapiens, UniProt P08684); assay: Inhibition of human CYP3A4; type: ADME
[12] = tested on: Liver microsomes; assay: Intrinsic clearance in rat liver microsomes measured […]; type: ADME, Microsome
[13] = tested on: Liver microsomes; assay: Intrinsic clearance in human liver microsomes measured […]; type: ADME, Microsome
[14] = molecular target: Voltage-gated inwardly rectifying potassium channel KCNH2 (Homo sapiens, UniProt Q12809); assay: Inhibition of human ERG channel
Sequence of Voltage-gated inwardly rectifying potassium channel KCNH2 (Q12809 whole entry): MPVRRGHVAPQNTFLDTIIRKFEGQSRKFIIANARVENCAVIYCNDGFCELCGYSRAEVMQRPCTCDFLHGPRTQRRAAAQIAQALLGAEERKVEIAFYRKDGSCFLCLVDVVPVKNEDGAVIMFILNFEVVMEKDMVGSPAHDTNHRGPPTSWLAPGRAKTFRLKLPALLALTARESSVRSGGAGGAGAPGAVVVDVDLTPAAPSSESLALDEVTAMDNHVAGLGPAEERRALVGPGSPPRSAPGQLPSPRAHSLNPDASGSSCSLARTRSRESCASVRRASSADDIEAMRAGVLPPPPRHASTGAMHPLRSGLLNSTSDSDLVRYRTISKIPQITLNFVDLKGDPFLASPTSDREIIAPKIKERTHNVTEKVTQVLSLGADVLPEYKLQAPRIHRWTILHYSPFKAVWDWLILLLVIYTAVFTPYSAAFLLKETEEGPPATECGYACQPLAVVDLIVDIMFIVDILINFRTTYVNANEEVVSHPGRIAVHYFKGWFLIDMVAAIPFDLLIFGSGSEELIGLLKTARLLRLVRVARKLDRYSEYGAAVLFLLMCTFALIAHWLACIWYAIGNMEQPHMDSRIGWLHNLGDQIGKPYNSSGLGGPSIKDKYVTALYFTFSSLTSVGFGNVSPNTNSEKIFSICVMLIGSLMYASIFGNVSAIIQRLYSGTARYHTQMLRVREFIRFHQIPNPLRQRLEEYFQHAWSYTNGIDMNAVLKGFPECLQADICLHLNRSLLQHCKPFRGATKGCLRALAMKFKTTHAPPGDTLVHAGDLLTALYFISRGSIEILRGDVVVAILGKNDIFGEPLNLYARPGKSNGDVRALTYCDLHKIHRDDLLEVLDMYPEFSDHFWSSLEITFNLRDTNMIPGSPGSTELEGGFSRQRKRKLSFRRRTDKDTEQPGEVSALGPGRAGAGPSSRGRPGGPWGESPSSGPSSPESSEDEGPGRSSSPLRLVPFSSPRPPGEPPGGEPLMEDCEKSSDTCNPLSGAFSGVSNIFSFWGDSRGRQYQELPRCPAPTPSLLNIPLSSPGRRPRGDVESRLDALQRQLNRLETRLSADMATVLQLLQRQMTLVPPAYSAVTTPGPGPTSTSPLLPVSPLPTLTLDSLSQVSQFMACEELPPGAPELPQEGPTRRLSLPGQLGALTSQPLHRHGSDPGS

Sequence of Cytochrome P450 3A4 (P08684 whole entry): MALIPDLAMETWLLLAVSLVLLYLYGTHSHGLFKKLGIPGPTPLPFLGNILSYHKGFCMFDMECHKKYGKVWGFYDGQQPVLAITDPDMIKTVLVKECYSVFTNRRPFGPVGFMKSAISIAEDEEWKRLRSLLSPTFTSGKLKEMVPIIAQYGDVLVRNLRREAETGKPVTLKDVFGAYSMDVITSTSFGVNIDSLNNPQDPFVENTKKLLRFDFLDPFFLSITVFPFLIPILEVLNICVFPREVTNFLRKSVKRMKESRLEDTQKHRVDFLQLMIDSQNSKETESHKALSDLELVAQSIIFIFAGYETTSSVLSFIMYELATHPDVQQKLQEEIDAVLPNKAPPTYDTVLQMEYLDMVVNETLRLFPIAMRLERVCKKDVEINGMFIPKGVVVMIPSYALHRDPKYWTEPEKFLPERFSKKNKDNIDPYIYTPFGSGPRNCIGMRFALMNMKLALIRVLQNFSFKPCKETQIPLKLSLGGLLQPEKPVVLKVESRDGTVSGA
Sequence of Cytochrome P450 2C19 (P33261 whole entry): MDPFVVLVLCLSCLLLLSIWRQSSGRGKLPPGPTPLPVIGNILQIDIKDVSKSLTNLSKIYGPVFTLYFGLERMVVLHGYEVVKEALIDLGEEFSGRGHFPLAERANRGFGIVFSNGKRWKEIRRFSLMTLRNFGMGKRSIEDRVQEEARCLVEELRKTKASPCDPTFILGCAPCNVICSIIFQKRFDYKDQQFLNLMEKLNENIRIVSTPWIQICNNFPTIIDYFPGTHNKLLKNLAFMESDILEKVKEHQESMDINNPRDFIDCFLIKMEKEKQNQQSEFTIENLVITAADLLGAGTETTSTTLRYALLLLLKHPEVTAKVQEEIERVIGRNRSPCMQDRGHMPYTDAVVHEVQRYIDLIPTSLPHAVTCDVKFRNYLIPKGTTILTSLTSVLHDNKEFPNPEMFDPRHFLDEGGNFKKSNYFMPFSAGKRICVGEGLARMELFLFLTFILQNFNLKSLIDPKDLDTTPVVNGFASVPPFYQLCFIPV
Sequence of Cytochrome P450 2C9 (P11712 whole entry): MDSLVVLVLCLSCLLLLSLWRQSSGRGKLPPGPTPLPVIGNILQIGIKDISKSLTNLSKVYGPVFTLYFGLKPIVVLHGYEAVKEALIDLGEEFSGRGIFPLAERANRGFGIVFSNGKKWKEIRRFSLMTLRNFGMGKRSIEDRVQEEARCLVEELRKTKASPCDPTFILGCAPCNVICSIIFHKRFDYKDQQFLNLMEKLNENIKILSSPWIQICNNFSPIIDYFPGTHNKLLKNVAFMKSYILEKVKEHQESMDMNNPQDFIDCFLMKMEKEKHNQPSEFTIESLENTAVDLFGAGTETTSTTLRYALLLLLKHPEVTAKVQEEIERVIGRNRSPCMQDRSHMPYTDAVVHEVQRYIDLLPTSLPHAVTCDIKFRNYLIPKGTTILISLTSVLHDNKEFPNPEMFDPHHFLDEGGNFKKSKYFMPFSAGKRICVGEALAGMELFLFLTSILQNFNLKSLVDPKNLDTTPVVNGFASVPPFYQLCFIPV
Sequence of Cytochrome P450 2D6 (P10635 whole entry): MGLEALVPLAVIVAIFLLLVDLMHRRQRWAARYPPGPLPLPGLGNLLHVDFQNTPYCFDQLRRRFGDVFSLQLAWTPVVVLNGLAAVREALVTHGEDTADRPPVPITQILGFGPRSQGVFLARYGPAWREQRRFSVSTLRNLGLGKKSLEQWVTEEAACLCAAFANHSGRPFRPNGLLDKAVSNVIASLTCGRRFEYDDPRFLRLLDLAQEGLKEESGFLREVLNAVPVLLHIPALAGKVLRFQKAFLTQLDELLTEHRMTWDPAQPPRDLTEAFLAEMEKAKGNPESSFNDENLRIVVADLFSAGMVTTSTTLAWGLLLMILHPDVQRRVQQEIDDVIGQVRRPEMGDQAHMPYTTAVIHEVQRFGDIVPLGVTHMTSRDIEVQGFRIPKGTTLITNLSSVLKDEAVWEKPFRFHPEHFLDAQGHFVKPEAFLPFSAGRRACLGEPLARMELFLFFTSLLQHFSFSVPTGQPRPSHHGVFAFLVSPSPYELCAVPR

Structure (SMILES) | EC50 [1] | EC50 [4] | further results
Cc1cc(NC2CCCCC2)nc(NCc2ccccc2)n1 | 80 nM | 250 nM | IC50 [2]: 4.2 µM; IC50 [3]: > 5 µM; IC50 [5]: 3.1 µM; solubility [6]: 26 µg/mL (≈ 87.7 µM); logD [7]: 3.9; CC50 at 96 h [8]: 7.5 µM; CC50 at 96 h [9]: 7.5 µM; IC50 [10]: > 5 µM; IC50 [11]: > 5 µM
COc1cc(CNc2nc(C)cc(NCc3ccccc3)n2)cc(OC)c1OC | 780 nM | 930 nM | –
Cc1cc(Nc2ccccc2)nc(N2CCCN(C)CC2)n1 | – | – | logD [7]: 1.7
Cc1cc(NC2CCCCC2)nc(NC2CCCCC2)n1 | – | 210 nM | –
Cc1cc(NCc2ccccc2)nc(NCC23CC4CC(CC(C4)C2)C3)n1 | 410 nM | 400 nM | –
Cc1cc(N(C)C2CCCCC2)nc(N[C@@H](C)c2ccccc2)n1 | 590 nM | 690 nM | –
CCCCCCCNc1nc(C)cc(NC2CCCCC2)n1 | – | 210 nM | –
Cc1cc(NC(C)C)nc(NCC23CC4CC(CC(C4)C2)C3)n1 | – | 270 nM | –
Cc1cc(N2CCCN(C(=O)OC(C)(C)C)CC2)nc(NC2CCN(Cc3ccccc3)CC2)n1 | – | – | logD [7]: 2.7
Cc1cc(Nc2ccccc2)nc(NCc2ccc3c(ccn3C)c2)n1 | 350 nM | 590 nM | –
Cc1cc(N2CCCNCC2)nc(NC2CCN(Cc3ccccc3)CC2)n1 | – | – | logD [7]: -0.15
Cc1cc(NC2CCCCC2)nc(NC2CCN(Cc3ccccc3)CC2)n1 | – | 250 nM | –
Cc1cc(NC2CCN(Cc3ccccc3)CC2)nc(N2CCCN(C)CC2)n1 | – | – | logD [7]: 1
Cc1cc(NC(C)C)nc(Nc2ccccc2)n1 | – | 1500 nM | –
Cc1cc(NC2CCCCC2)nc(N[C@@H](C)c2ccccc2)n1 | 120 nM | 500 nM | –
Cc1cc(NCc2ccccc2)nc(NC2CCCCC2)n1 | 430 nM | 1260 nM | –
Cc1cc(NC2CCCCC2)nc(N(C)Cc2ccccc2)n1 | > 10000 nM | > 10000 nM | –
Cc1cc(NC2CCN(Cc3ccccc3)CC2)nc(N2CCCN(C(=O)OC(C)(C)C)CC2)n1 | – | – | logD [7]: 2.77
Cc1cc(Nc2ccccc2)nc(NCc2ccccn2)n1 | – | 2140 nM | clearance [12]: 114 µL/min/mg; clearance [13]: 70 µL/min/mg

Structure (SMILES) | EC50 [1] | EC50 [4] | further results
CCCCCCCNc1nc(C)cc(NC(C)C)n1 | – | 310 nM | –
Cc1cc(Nc2ccccc2)nc(NCc2ccc3c(c2)OCO3)n1 | 110 nM | 360 nM | clearance [12]: > 119 µL/min/mg; clearance [13]: 31.3 µL/min/mg; IC50 [14]: 9.5 µM
Cc1cc(NCc2ccccc2)nc(NCCN2CCCC2)n1 | 1080 nM | 1450 nM | –
Cc1cc(NC(C)C)nc(NCc2ccc3c(ccn3C)c2)n1 | – | 1220 nM | –
FC(F)(F)c1cc(Nc2ccccc2)nc(NCc2ccccn2)n1 | – | – | clearance [12]: > 119 µL/min/mg; clearance [13]: > 99 µL/min/mg; IC50 [14]: 40.1 µM
Cc1cc(NC2CCCCC2)nc(NCc2ccc3c(c2)OCO3)n1 | – | 200 nM | –
Cc1cc(NC2CCCCC2)nc(Nc2ccccn2)n1 | > 1000 nM | > 2000 nM | –
Cc1cc(NC(C)C)nc(NC2CCCCC2)n1 | – | 390 nM | –
Cc1cc(Nc2ccccc2)nc(NCc2ccccc2)n1 | 120 nM | 90 nM | clearance [12]: > 119 µL/min/mg; clearance [13]: 55.2 µL/min/mg
Cc1cc(Nc2ccccc2)nc(N2CCCN(C(=O)OC(C)(C)C)CC2)n1 | – | – | logD [7]: 3.95
Cc1cc(NC2CCCCC2)nc(NC(C)C)n1 | – | 740 nM | –
Cc1cc(NC(C)C)nc(NC2CCN(Cc3ccccc3)CC2)n1 | – | 810 nM | –
Cc1cc(NC(C)C)nc(NCc2ccc3c(c2)OCO3)n1 | – | 840 nM | –
Cc1cc(N(C)C2CCCCC2)nc(N(C)Cc2ccccc2)n1 | > 10000 nM | > 10000 nM | –
Cc1cc(NC(C)C)nc(NC(C)C)n1 | – | 4270 nM | –
Cc1cc(NC2CCCCC2)nc(N[C@H](C)c2ccccc2)n1 | 90 nM | 420 nM | –
COc1cc(CNc2nc(C)cc(NC(C)C)n2)cc(OC)c1OC | – | 1920 nM | –
Cc1cc(Nc2ccccc2)nc(NCCN2CCCC2)n1 | 1460 nM | 1240 nM | –
Cc1cc(NC2CCCCC2)nc(NCCN2CCCC2)n1 | – | 2750 nM | –

Structure (SMILES) | EC50 [1] | EC50 [4] | further results
COc1cc(CNc2nc(C)cc(NC3CCCCC3)n2)cc(OC)c1OC | – | 260 nM | –
Cc1cc(Nc2ccccc2)nc(N2CCCNCC2)n1 | – | – | logD [7]: 0.51
Cc1cc(N2CCCN(C)CC2)nc(NC2CCN(Cc3ccccc3)CC2)n1 | – | – | logD [7]: 1
Cc1cc(NCc2ccccc2)nc(NC2CCN(Cc3ccccc3)CC2)n1 | 160 nM | 160 nM | –
Cc1cc(NC2CCN(Cc3ccccc3)CC2)nc(N2CCCNCC2)n1 | – | – | logD [7]: -0.17
Cc1cc(NC2CCCCC2)nc(NCC23CC4CC(CC(C4)C2)C3)n1 | – | 370 nM | –
FC(F)(F)c1cc(Nc2ccncc2)nc(NCc2ccc3c(c2)OCO3)n1 | – | – | IC50 [14]: 135 µM
Cc1cc(NC(C)C)nc(NCCN2CCCC2)n1 | – | > 5000 nM | –
Cc1cc(Nc2ccccc2)nc(NC(C)C)n1 | 280 nM | 750 nM | –
Cc1cc(NC2CCCCC2)nc(Nc2ccccc2)n1 | – | 230 nM | –
Cc1cc(NCc2ccccc2)nc(NC(C)C)n1 | 1430 nM | 1050 nM | –
CCCCCCCNc1nc(C)cc(Nc2ccccc2)n1 | 90 nM | 90 nM | –
Cc1cc(N(C)C2CCCCC2)nc(NCc2ccccc2)n1 | 680 nM | 1020 nM | –
Cc1cc(NC2CCCCC2)nc(NCc2ccc3c(ccn3C)c2)n1 | – | 240 nM | –
FC(F)(F)c1cc(Nc2ccccc2)nc(NCc2ccncc2)n1 | – | – | clearance [12]: > 119 µL/min/mg; clearance [13]: 56.2 µL/min/mg
Cc1cc(N(C)C2CCCCC2)nc(N[C@H](C)c2ccccc2)n1 | 630 nM | 940 nM | –
Cc1cc(NC(C)C)nc(NCc2ccccc2)n1 | – | 350 nM | –
Cc1cc(NCc2ccccc2)nc(Nc2ccccc2)n1 | 850 nM | 1020 nM | –
